The list is not random: actives were taken first. Their share in the collection is about 4.1%.
KCNQ1 pot – potentiators or activators of KCNQ1 channel, primary screen, cell-based, thallium flux, high-throughput; Potassium voltage-gated channel subfamily KQT member 1 (Homo sapiens), P51787; CHO-K1 KCNQ1, thallium flux FluxOR fluorescence; stronger effect = higher value; B-score at 10 µM; actives 0.35% (n = 310,000);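 active means fluorescence ratio B-score, a plate-corrected score, at least three library SD, with initial intensity B-score within 5 SD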
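Assay system: stable KCNQ1 CHO-K1 line; medium: assay buffer, equal DMSO in all wells; timing: 90 min dye loading and 20 min compound exposure, both at room temperature; technique: kinetic FluxOR thallium fluorescence, 10-s 1-Hz baseline, 110-s post-stimulus read; read-out basis: B score of baseline-normalized fluorescence ratio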
hERG protect – hERG rescue from dofetilide block, primary screen, cell-based, CHO-hERG, FluxOR thallium flux, dofetilide IC70. AID 1511, 2009. actives 0.51% (n = 310,000). activation (rescue from dofetilide block), less the hit threshold, % at 10 µM. dofetilide IC70 present. Voltage-gated inwardly rectifying potassium channel KCNH2 (Homo sapiens), Q12809;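 active means activation above the mean of controls blocked by dofetilide plus 5 SD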;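 further: thallium influx through hERG after potassium depolarization seen as dye fluorescence rise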
KCNK9 inh – KCNK9 potassium channel inhibitors, primary screen, HEK293 cells, thallium flux; Potassium channel subfamily K member 9 (Homo sapiens), Q9NPC2; AID 488922, 2010; B-score at 10 µM; FluxOR thallium flux fluorescence; stronger effect = lower value; actives 1.2% (n = 310,000);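 active means ratio B-score over 3 SD below the library mean, with starting fluorescence within 5 SD of its mean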;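 further: negative B-score means less thallium flux so channel inhibition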
KCNK3 inh – human KCNK3 channel inhibitors, primary screen, CHO cells, FluxOR thallium flux, B-score; Potassium channel subfamily K member 3 (Homo sapiens), O14649; actives 0.84% (n = 340,000); FluxOR fluorescence; stronger effect = lower value; B-score at 10 µM;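 active means B-score under library mean minus 4 SD, starting fluorescence ratio at most library mean plus 5 SD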;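 further: more negative B-score means stronger inhibition of thallium flux through KCNK3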
KCNQ1 inh – inhibitors of human KCNQ1 channel, primary screen, cell-based, thallium flux, high-throughput. CHO-K1 KCNQ1, FluxOR thallium flux fluorescence; stronger effect = higher value. actives 1.3% (n = 310,000). Potassium voltage-gated channel subfamily KQT member 1 (Homo sapiens), P51787. B-score at 10 µM;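 active means compounds whose thallium flux B-score, printed positive for inhibition, exceeds three library SD while starting fluorescence stays within three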;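 further: channel opened by potassium depolarization with thallium stimulus after 20 min compound exposure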
Cl transport mod – KCC2 cotransporter modulators, thallium flux, primary screen, cell-based, HEK293 KCC2, FluoZin-2 fluorescence, MLSMR; AID 1456, 2008; B-score of Tl+ flux slope (higher = more flux/activation; lower = inhibition) at 10 µM; KCC2 cells, thallium flux FluoZin-2 fluorescence; actives 2.2% (n = 190,000); Solute carrier family 12 member 5 (Homo sapiens), Q9H2X9;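 active means thallium flux slope and its plate-corrected score both differing from the plate sample mean at a set confidence after two filtering rounds, in either direction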;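 further: slope of fluorescence scaled to starting intensity during 10 to 20 s after thallium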
Target sequence (Q9H2X9 whole entry, looked up): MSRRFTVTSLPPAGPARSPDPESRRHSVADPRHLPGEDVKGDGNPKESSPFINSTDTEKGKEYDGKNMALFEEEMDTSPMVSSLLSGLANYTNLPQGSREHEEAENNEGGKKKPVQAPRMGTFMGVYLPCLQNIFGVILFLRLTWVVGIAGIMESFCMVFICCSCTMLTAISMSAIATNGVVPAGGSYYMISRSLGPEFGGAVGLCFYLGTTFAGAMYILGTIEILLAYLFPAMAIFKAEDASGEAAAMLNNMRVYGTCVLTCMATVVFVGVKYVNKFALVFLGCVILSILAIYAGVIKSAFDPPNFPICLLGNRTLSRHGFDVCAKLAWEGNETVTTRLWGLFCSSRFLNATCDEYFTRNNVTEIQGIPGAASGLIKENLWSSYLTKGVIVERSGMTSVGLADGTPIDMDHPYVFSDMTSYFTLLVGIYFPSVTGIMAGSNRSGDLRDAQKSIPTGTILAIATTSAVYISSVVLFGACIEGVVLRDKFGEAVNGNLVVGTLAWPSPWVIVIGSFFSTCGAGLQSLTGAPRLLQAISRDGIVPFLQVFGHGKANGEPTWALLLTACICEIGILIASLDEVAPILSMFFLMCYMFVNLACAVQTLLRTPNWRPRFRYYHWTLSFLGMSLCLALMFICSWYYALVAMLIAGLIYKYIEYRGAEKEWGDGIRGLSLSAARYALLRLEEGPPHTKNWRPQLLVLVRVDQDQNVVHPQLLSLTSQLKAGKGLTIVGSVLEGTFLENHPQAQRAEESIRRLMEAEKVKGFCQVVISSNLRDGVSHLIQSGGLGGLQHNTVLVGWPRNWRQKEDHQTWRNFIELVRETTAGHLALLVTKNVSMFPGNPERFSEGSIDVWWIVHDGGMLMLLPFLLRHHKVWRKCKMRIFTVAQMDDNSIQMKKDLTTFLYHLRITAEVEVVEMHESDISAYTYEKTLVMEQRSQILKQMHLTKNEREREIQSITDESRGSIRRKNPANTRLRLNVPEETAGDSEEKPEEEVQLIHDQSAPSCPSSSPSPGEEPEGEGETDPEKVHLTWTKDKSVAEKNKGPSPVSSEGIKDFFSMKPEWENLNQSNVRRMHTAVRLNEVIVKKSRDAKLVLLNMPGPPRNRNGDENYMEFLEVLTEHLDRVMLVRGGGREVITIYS
Of the large screens only hits and unclear results are named; the others gave an inactive call.

CN(C)C1=NC[C@H](Cc2ccccc2)N1CC1CCCC1	none (no result: KCNQ1 pot, hERG protect, KCNK9 inh, KCNQ1 inh, Cl transport mod)
COC(=O)c1[nH]c2ccc(Br)cc2c1NC(=O)CN1CCCc2ccccc21	KCNQ1 inh 6
CC(C)[C@@H](C(=O)N[C@@H](C(=O)O)c1ccccc1)N1C(=O)N2CCc3c([nH]c4ccccc34)[C@@]2(C)C1=O	none (no result: Cl transport mod)
O=C(NCCc1nc2ccccc2[nH]1)c1ccc(Cl)c([N+](=O)[O-])c1	none
Fc1ccc(-c2csc3ncnc(N4CCc5ccccc5C4)c23)cc1	KCNK9 inh -7.1, KCNQ1 inh 6
COC(=O)CCN(C(=O)c1cc([N+](=O)[O-])cc([N+](=O)[O-])c1)c1ccccn1	none
CCOC(=O)COc1ccccc1/C=N\NC(=O)c1cc2c(ccc3ccccc32)o1	KCNK9 inh -6.8, KCNQ1 inh 10 (no result: Cl transport mod)
CC(C)C(=O)Nc1c(-c2ccccc2F)c(=O)c2ccccc2n1C	KCNQ1 pot 15, hERG protect 16 (no result: Cl transport mod)
COC(=O)N/N=C/c1cc(C)n(-c2cccc3ccccc23)c1C	KCNK9 inh -7
CCCn1c(=O)c(C(=O)NCc2ccccc2)c(O)c2ccccc21	none (no result: Cl transport mod)
CCOc1cc(N2CCOCC2)c(OCC)cc1NC(=O)COc1cccc(CC)c1	none (no result: KCNQ1 pot, hERG protect, KCNK9 inh, KCNQ1 inh, Cl transport mod)
O=C(Oc1cccc(C(=O)N2CCOCC2)c1)c1ccc(Br)cc1	none
O=C(Nc1ccc(Cl)cc1)Nc1cc([N+](=O)[O-])ccc1F	none
COC(=O)c1nn(-c2ccccc2)c(Sc2ccc(C)cc2)c1/C=N/O	none (no result: KCNQ1 pot, hERG protect, KCNK9 inh, KCNQ1 inh, Cl transport mod)
COc1cccc(-c2nc(=S)c3c(n2Cc2ccco2)CCCC3)c1	Cl transport mod 13.4
CN1CCCC1CCNc1ccc2sc3ccccc3c(=O)c2c1 (centres undefined)	KCNK9 inh -7.5 (no result: Cl transport mod)
Cc1cccc(Cn2ccc(-c3ccc(Cl)cc3)c(C#N)c2=O)c1	none (no result: Cl transport mod)
COc1cc(CCC(=O)OCC(=O)Nc2sccc2C(N)=O)cc(OC)c1OC	none (no result: KCNQ1 pot, hERG protect, KCNK9 inh, KCNQ1 inh, Cl transport mod)
O=C1c2ccccc2NC(c2cccc([N+](=O)[O-])c2)N1CCc1ccccc1 (centres undefined)	KCNK9 inh -6.58 (no result: Cl transport mod)
O=C(CSc1nnc(NC(=O)CN2CCOCC2)s1)Nc1ccccc1	none
CCN1CCN(CC(=O)N2CCCC(C(=O)c3ccc(Oc4ccccc4)cc3)C2)CC1 (centres undefined)	hERG protect 5.5
O=C(O)c1cccc(-c2nnn(Cc3ccccc3Cl)n2)c1	none
N#Cc1c(NC(=O)/C=C/C(=O)O)sc2c1CCN(Cc1ccccc1)C2	KCNQ1 inh 6 (no result: Cl transport mod)
Cc1cccc(C(=O)NC(=S)NNC(=O)c2cccs2)c1	KCNQ1 pot 8, Cl transport mod 34
Cn1c(CNC(=O)Cc2ccc3c(c2)OCO3)nnc1SCc1ccccc1	none
Cc1ccc(S(=O)(=O)N2CCOCC2)cc1NC(=O)COC(=O)CNC(=O)c1ccc(C(C)(C)C)cc1	none
C=CCN(C(=O)C1CSC2(C)CCC(=O)N12)c1nc(-c2ccccc2)cs1 (centres undefined)	KCNQ1 inh 6 (no result: Cl transport mod)
CCCCCCCCC1=NCCc2c1[nH]c1ccccc21	KCNQ1 inh 8 (no result: Cl transport mod)
COc1ccc(/C=N/n2c(C)cc(C)c(C(N)=O)c2=O)cc1	hERG protect 6.5
O=C(COC(=O)/C=C/c1ccc2c(c1)OCO2)NC1CC1	hERG protect 5.4
CCOC(=O)c1ccc(NC(=S)NCCc2ccccc2)cc1	none (no result: Cl transport mod)

Screening data as filed in PubChem BioAssay.
